# Compound activity as filed in PubChem.
# T cruzi repl = T. cruzi replication inhibition. T. cruzi beta-gal in NIH3T3, luminescence, 90 h. inhibition, % (concentration not given with the values). actives 1.4% (n = 300,000). AID 1885;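 active = mean inhibition across valid replicates above about 55%, limit read from the data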;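 note: signal also drops with host cell toxicity which is not excluded here; 0% = plate median of DMSO wells and 100% = zero luminescence signal; higher percent means less beta-gal luminescence so fewer parasites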
#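 Assay system: NIH/3T3 fibroblasts plus reporter T. cruzi. Amount: NIH/3T3 cells, 5,000 per well. Buffer or medium: DMEM, 2% fetal bovine serum. Doses: compound pinned at 50 nL/well, DMSO. Schedule: ≥90 h infection period, 3 h prior cell attachment. Signal: luminescent β-galactosidase signal after 60 min lysis. Read-out: parasite load inhibition, %.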
# CHOP inh = inhibitors of CHOP induction in ER stress response | CHO-K1 CHOP-promoter luciferase, tunicamycin-induced, 15-18 h | inhibition, % at 10 µM | actives 3.8% (n = 220,000);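 active = compounds that reduced the stress-induced luciferase reporter signal by more than about 70% of percent inhibition, limit read from the data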;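 note: 0% = tunicamycin plus vehicle and 100% = wells without tunicamycin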
# Dynein transport = blocks dynein driven cargo transport along microtubules | 3617.4 mouse cells, GR-EGFP nuclear translocation imaging; test concentration mostly 20 µM; stimulated with dexamethasone, 1 µM; stronger effect = lower value | z-score, hits read low | actives 0.47% (n = 220,000);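 active = plate z-score of nuclear minus cytoplasmic receptor signal below a set negative limit, without overly bright fluorescence or cell loss, cut at about -3.5 in these data, passing the limit was not always enough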;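 note: z-score of nuclear minus cytoplasmic ring GR-EGFP intensity difference per well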
#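 Buffer or medium: tetracycline-free induction medium containing charcoal-stripped FBS / Reagent: dexamethasone agonist, 1.0 µM final, for 30 min / Technique: automated 10x imaging of fixed Hoechst-stained cells / Times: induction 48 h, compound 1 h, agonist 30 min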
# L major viab = Leishmania major promastigote growth inhibition | actives 9% (n = 200,000) | Leishmania major promastigotes, resazurin fluorescence viability | inhibition, % at 10 µM; in the data active = inhibition above about 50%;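 note: promastigotes grown with compound for 44 hours at 28 °C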
# CHOP UPR activ = apoptotic UPR (CHOP) activation; CHO-CHOP luciferase reporter, luminescence; percent of tunicamycin response over DMSO baseline; activation, % at 10 µM; actives 0.34% (n = 330,000); AID 449763;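 active = at 10 µM dose, activation of 40% or more, normalized to positive control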;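 note: 100% = tunicamycin at 10 µg/mL and 0% = DMSO alone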
#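 Test system: CHO-CHOP cells, stable luciferase reporter of PERK-eIF2a-CHOP signalling | Quantity: 500 CHO-CHOP cells per well | Buffer or medium: F12 plus 10% serum | Compound dosing: 10 µM single point, 0.5% DMSO | Schedule: 6 h compound treatment, 37 °C | Signal: Luciferase luminescence | Control set: Tunicamycin high control, DMSO low control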
# XBP1 UPR activ = adaptive UPR (XBP1) activation; CHO-XBP1 luciferase reporter, IRE1-XBP1 UPR activation, luminescence; percent of tunicamycin response, DMSO as zero; activation, % at 20 µM; actives 0.33% (n = 330,000); AID 463104;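 active = versus positive control, 20 µM dose yields 30% or more activation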;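 note: 100% = tunicamycin at 10 µg/mL and 0% = DMSO only wells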
#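 incubation = overnight seeding at 37 °C, 6 h compound treatment at 37 °C | assay system = CHO-XBP1 cells stably carrying IRE1-XBP1-driven luciferase reporter | input = 1000 cells per well | detection = luciferase luminescence | dosing = single point, 20 µM final compound, 1% DMSO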
# Numbers without * were called inactive; . = no result given; ! = not confirmed by another sample. This is one part of a sample in which hits are shown more often than they occur.
SMILES,T cruzi repl,CHOP inh,Dynein transport,L major viab,CHOP UPR activ,XBP1 UPR activ
COc1ccc(C2SCCN2C(=S)Nc2cccc(C(F)(F)F)c2)cc1 (configuration not stated),-49,54,-0.78,96*,0,2
CC(C)(C)NC(=O)NC(=O)CSc1ccc(S(=O)(=O)N2CCCCC2)cn1,.,.,.,.,2,-1
CCN(CC)CCNCC(O)(c1ccc(Cl)cc1)c1ccc(Cl)cc1,-7,-22,-0.67,72*,-2,-1
O=C1OC(c2ccccc2)=N/C1=C\C=C\c1ccccc1[N+](=O)[O-],-12,71*,-1.1,45,-1,-2
Cc1ccc(NS(=O)(=O)c2ccc(NC(=O)CSc3ccc(Cl)cc3)cc2)c(C)c1,10,70*,-1.1,-4,0,-1
CN1CCN(c2nc3ccccc3nc2C(C#N)C(=O)OC2CCCCC2)CC1 (configuration not stated),42,72*,-0.95,90*,-1,2
O=C(COC(=O)c1ccccc1C(=O)c1ccc(Cl)cc1)NC(c1ccccc1)c1ccccc1,28,33,0.91,8,3,2
O=C(CCC(=O)N1CCN(S(=O)(=O)c2ccc3ccccc3c2)CC1)Nc1cc(Cl)cc(Cl)c1,46,67,-1.1,63*,1,1
Cc1ccc(C(=O)N2CC3(C(C)C)CN(C(=O)c4ccc(C)cc4)CC(C(C)C)(C2)C3=O)cc1,13,17,0.44,95*,0,-4
Cc1c(O)cccc1C(=O)N[C@@H](CSc1ccccc1)[C@H](O)CN1C[C@H]2CCCC[C@H]2C[C@H]1C(=O)NC(C)(C)C,67*!,.,.,.,14,4
Cc1ccc(Nc2nc(N)nc(CN3CCN(Cc4ccc5c(c4)OCO5)CC3)n2)cc1Cl,8,51,-0.56,70*,0,1
O=C(Nc1ccc2[nH]ncc2c1)c1ccccc1Cl,-11,.,.,.,2,-3
COC(C(=O)Nc1ccnn1C1CCN(Cc2ccc(Cl)s2)CC1)c1ccccc1 (configuration not stated),8,.,.,.,1,-1
CCOC(=O)N1CCN(C(=O)COC(=O)c2cc(C)ccc2C)CC1,.,.,.,.,0,0
O=C(NCC(c1ccco1)N1CCc2ccccc2C1)C(=O)Nc1ccc(F)cc1F (configuration not stated),24,.,.,.,0,0
COc1ccc(CN(C)CC(=O)Nc2cccc(S(=O)(=O)N3CCCC3)c2)cc1F,.,.,.,.,0,-1
CCOC(=O)c1ccc(NC(=O)CN(C)S(=O)(=O)c2ccc(Br)s2)cc1,15,77*,-0.41,0,-1,-1
OC(COCc1ccccc1)CN1CCN(Cc2ccc3c(c2)OCO3)CC1 (configuration not stated),21,13,-0.19,90*,0,-2
COc1ccccc1C1C=C(c2ccccc2)Nc2nnnn21 (configuration not stated),-7,.,-0.11,23,1,2
Cc1ccc(O)c(NC(=O)CSc2ccc(Cl)cc2)c1,-5,1,0.46,1,0,1
Cc1cc(C)nc(NC(=O)Nc2ccc3c(c2)OCO3)c1,-11,71*,1.1,2,-1,-1
Cc1ccc(CNS(=O)(=O)c2ccc(CN3C(=O)c4cccnc4C3=O)s2)o1,-2,.,.,.,1,-3
Cc1cc(NC(=O)CCN2CC(C)OC(C)C2)ccc1Br (configuration not stated),-17,.,.,.,1,-4
Oc1cccc(/C=N/n2c(C3CCCCC3)n[nH]c2=S)c1,-7,.,.,.,-1,3
COCCNC(=O)CSc1ccccc1C(=O)NC1CCCc2ccccc21 (configuration not stated),8,.,.,.,0,-3
SMILES,T cruzi repl,CHOP inh,Dynein transport,L major viab,CHOP UPR activ,XBP1 UPR activ
CN1C=CC(=C2C(=O)c3ccccc3C2=O)C=C1,-7,17,-0.54,-1,0,-6
CC(=O)Oc1ccc(/C=C2/CCc3ccccc3C2=O)cc1,22,10,-0.057,.,0,-3
O=C1CCC(C(=O)N2CCN(c3cnccn3)CC2)CN1CCc1cccc(F)c1 (configuration not stated),7,.,.,.,-1,-4
Cc1ccc(C(=O)N2CCN(c3ccc(Cl)cc3)CC2)cc1,-22,51,0.64,-4,1,-1
CCCCn1c(N)c(N(C(=O)CSc2nnc(C)n2-c2ccccc2)C2CCCC2)c(=O)[nH]c1=O,.,.,.,.,-1,0
Oc1ccccc1/C=N/Nc1nccnc1Cl,27,65,0.29,98*,-1,0
CCOC(=O)CSc1nc2nc(C)cc(C)n2n1,-1,83*,-1.3,-5,-1,-1
O=C(COC(=O)CN1C(=O)C2CCCCC2C1=O)Nc1ccc(S(=O)(=O)N2CCOCC2)cc1 (configuration not stated),-4,13,-0.84,57*,-2,2
C/C(=N\OC(=O)c1ccc(Br)cc1)c1ccccn1,-10,-2,2.5,88*,4,1
N#CCCN1CCN(Cc2cc(-c3ccccc3)ccc2O)CC1,0,12,0.85,91*,-1,1
Nc1cc(N)nc(SCC(=O)NCCC2=CCCCC2)n1,-24,.,.,.,0,0
COC(=O)[C@]1(Cc2ccccc2)N[C@H](CN(C)S(=O)(=O)c2ccc(C(C)(C)C)cc2)[C@@H]2C(=O)N(Cc3ccccc3)C(=O)[C@@H]21,.,.,.,.,1,-1
CC(C)(C)c1ccc(-n2nc(C(N)=O)c(O)cc2=O)cc1,-2,-4,0.98,4,1,0
CCCN(CC(=O)Nc1ccccc1C)C(=O)CC(NC(=O)c1ccccc1)c1ccccc1 (configuration not stated),4,.,.,.,-1,-4
COc1ccccc1N(Cc1ccccc1)S(=O)(=O)c1cccc(C(=O)Nc2ccc(C)cn2)c1,62*,.,.,.,2,-1
CC(C)N1CCc2c(sc(NC(=O)Cc3ccccc3)c2C(N)=O)C1,-14,.,.,.,0,3
CC(=O)c1cccc(NC(=O)c2cccc(NC(=O)c3ccco3)c2)c1,3,.,.,.,0,-3
COc1cccc(CN2CCN(C3CSCCSC3)CC2CCO)c1 (configuration not stated),-1,21,-0.071,-4,0,-2
O=C(c1ccc(Cl)cc1)C1CCCN(Cc2cnn(-c3ccccc3)c2)C1 (configuration not stated),61*,4,-0.58,84*,3,1
CCOC(=O)[C@H]1[C@H]2COc3cc(OC)ccc3[C@@H]2N2C(=O)CN(C)C(=O)[C@@]12C,.,.,.,.,1,-4
O=C(Nc1ccc2c(c1)OCO2)c1cc2ncc(Br)cn2n1,6,3,2.9,-6,.,.
Cc1cc(C(=O)OCC(=O)c2ccc(Br)s2)c(C)o1,10,79*,-0.35,-1,6,4
Clc1ccc(Nc2ccc(NCc3ccccc3)nn2)cc1,42,13,0.46,91*,6,0
Cc1ccc(N2CC(C(=O)N3CCOCC3)CC2=O)cc1Cl (configuration not stated),0,.,.,.,-2,3
